Compounds with a hit are over-represented: about 2% of the library has one in this group of screens.
TCR CD3 inh = inhibitors of human TCR-CD3 interaction, primary screen, biochemical, fluorescence, TAMRA-labeled TCR probe | T-cell receptor (TCR) | inhibition, % at 9.4 µM | 0.37% of 360,000 active; in the data active = inhibition above about 19%;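 note: recombinant mutant TCR 2C K166C tagged with TAMRA read by polarization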
ASAP1 GAP inh = inhibitors of human ASAP1 ArfGAP activity, primary screen, biochemical, fluorescence polarization. ASAP1-stimulated ARF1 GTP hydrolysis, GDP FP detection. inhibition, % at 16.5 µM. 0.19% of 360,000 active. AID 624377, 2012; in the data active = inhibition above about 25%
MBD2 inh = inhibitors of MBD2 binding to methylated DNA, primary screen, biochemical, TR-FRET, DNA-binding domain, human | MBD2 binding to methylated oligonucleotide | inhibition, % at 4.4 µM | Methyl-CpG-binding domain protein 2 (Homo sapiens), Q9UBB5 | 0.31% of 370,000 active; in the data active = inhibition above about 13%
Target sequence (Q9UBB5 whole entry, looked up, the tested form may be a part): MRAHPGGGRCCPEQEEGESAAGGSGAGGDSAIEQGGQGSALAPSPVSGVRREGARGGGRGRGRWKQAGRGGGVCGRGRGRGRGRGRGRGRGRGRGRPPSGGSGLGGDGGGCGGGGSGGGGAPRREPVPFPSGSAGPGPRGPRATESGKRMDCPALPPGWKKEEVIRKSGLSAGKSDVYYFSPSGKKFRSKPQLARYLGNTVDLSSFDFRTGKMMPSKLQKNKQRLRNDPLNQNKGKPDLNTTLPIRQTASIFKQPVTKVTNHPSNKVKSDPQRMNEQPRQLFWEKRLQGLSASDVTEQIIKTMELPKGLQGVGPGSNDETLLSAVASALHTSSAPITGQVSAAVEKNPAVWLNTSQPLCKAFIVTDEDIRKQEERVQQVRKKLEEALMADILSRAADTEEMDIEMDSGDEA
ARFGAP1 inh = inhibitors of rat ARFGAP1 GAP activity, primary screen, biochemical, fluorescence polarization, GDP tracer; 0.26% of 360,000 active; inhibition, % at 16.5 µM; Arfgap1-stimulated ARF1 GTP hydrolysis, GDP FP detection; ADP-ribosylation factor GTPase-activating protein 1 (Rattus norvegicus), Q62848; AID 651572, 2012;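 active = inhibition above a per-plate limit, mean inhibition of low control wells plus 3 SD, cut at about 25% in these data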
Target sequence (Q62848 1-136 limits assumed): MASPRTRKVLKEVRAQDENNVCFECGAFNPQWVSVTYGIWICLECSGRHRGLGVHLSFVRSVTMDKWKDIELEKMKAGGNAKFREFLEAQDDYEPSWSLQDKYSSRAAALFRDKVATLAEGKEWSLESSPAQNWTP
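Material: rat Arfgap1 catalytic domain, aa 1-136; also added: human ARF1(Δ1-17)-GTP substrate; compound dosing: one concentration, 16.5 µM, DMSO 1.26%; incubation: GTP hydrolysis reaction 2 h at 25 °C; measured by: Tracer-displacement fluorescence polarization with EDTA stop, 620/688 nm; evaluation: % inhibition from polarization; repeats: one replicate per compound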
LEDGF integ inh = blockers of LEDGF/p75-dependent integrase strand transfer – biochemical, TR-FRET, high throughput, primary screen; HIV-1 integrase (with human LEDGF/p75); TR-FRET IN-LEDGF/p75 DNA integration, Eu/Cy5; inhibition, % at 3.7 µM; 0.64% of 370,000 active; AID 743269, 2014;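 active = inhibition above the screen-wide mean plus 3 SD, cut at about 13% in these data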;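 note: signal is the Cy5 over europium emission ratio at 671 and 618 nm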
UHRF1 binding = UHRF1 methylated DNA binding inhibitors, primary screen, counter-screen for MBD2 inhibitor project, biochemical, TR-FRET, human UHRF1, single concentration. E3 ubiquitin-protein ligase UHRF1 (Homo sapiens), Q96T88. UHRF1 binding to methylated oligo. inhibition, % at 4.4 µM. 0.75% of 370,000 active. AID 687016, 2013; in the data active = inhibition above about 21%;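 note: UHRF1 SRA domain binding a hemimethylated CpG hairpin DNA probe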
ARFGAP1 inh conf = ARFGAP1 inhibitor hit confirmation, biochemical, fluorescence polarization, triplicate; shares compounds with ARFGAP1 inh; ARFGAP1-stimulated ARF1 GTP hydrolysis, GDP tracer FP; inhibition, % at 16.5 µM; 30% of 890 active;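 active = average inhibition over triplicates above the hit cutoff set in the earlier primary screen, cut at about 25% in these data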
Of the large screens only hits and unclear results are named; the others gave an inactive call (follow-up assays come after a bar, where shown).

O=C1c2ccccc2C(Nc2ccc3c(c2)OCCO3)N1c1ccc(Cl)cn1 (configuration not stated)	ARFGAP1 inh 25 | ARFGAP1 inh conf inactive
CC(C)Cn1c(N)c(S(=O)(=O)c2cccs2)c2nc3ccccc3nc21	ARFGAP1 inh 27 | ARFGAP1 inh conf inactive
CCCCNC(=O)c1nc(C2CCN(S(=O)(=O)c3ccc(OC(F)(F)F)cc3)CC2)oc1-c1ccccc1	none
Cc1ccc(C)c2nc3sc(C(=O)N4CCOCC4)c(N)c3cc12	none
O=C(Nc1ccc(-c2csc(Nc3cccc(C(F)(F)F)c3)n2)cc1)c1ccccc1	none
CC(N=C1NS(=O)(=O)c2ccccc21)C(=O)NCCCc1ccccc1 (configuration not stated)	none
COc1cc(C(C#N)N2CCC(c3ccccc3)=N2)ccc1O (configuration not stated)	ARFGAP1 inh 27 | ARFGAP1 inh conf inactive
Cc1cc(NC(=O)NC(=O)c2ccccc2NC(=O)CN(C)C)ccc1Oc1ncc(Br)cn1	ARFGAP1 inh 31 | ARFGAP1 inh conf inactive
O=C1C2C3C=CC(C4CC34)C2C(=O)N1/N=C/c1ccc(-c2ccc(F)cc2[N+](=O)[O-])o1 (configuration not stated)	none
O=C(c1ccccc1)N1CCc2ccccc21	none
CS(=O)(=O)c1ccccc1C(=O)Nc1ccc(-c2nc3ccccc3[nH]2)cc1	none
CCN1CCN(C(=O)Cn2ncc3c([nH]c4ccc(C)cc43)c2=O)CC1	ARFGAP1 inh 25 | ARFGAP1 inh conf 29
COc1cc(C(O)c2nc(-c3cc4ccccc4o3)cs2)ccc1F (configuration not stated)	ARFGAP1 inh 28 | ARFGAP1 inh conf inactive
Cc1cc2c(c(=O)o1)[C@@]1(C(=O)N(C)c3ccccc31)C1=C(CCCC1=O)O2	none
O=C(/C=C/c1ccccc1)Nc1nc(-c2ccncc2)cs1	ARFGAP1 inh 35 | ARFGAP1 inh conf 62
Cc1ccccc1C(=O)N1CCN(c2ccc(NC(=O)c3cccc(OC(C)C)c3)cc2)CC1	none
CCc1cc(=O)oc2cc(OCC(=O)O)c(Cl)cc12	none
O=C(COc1ccc(Cl)cc1)Nc1ccc2c(c1)CCC2	ARFGAP1 inh 30 | ARFGAP1 inh conf inactive
Cc1ccc2nc(-c3ccc(F)cc3)c(Cc3cccc(F)c3)n2c1	none
O=C(Nc1nc2ccc(SC(F)F)cc2s1)c1ccc(NS(=O)(=O)c2ccc(F)c(F)c2)cc1	ARFGAP1 inh 26 | ARFGAP1 inh conf 30
CCN(CC(=O)NC1CCS(=O)(=O)C1)S(=O)(=O)c1ccc(Br)cc1 (configuration not stated)	none
O=C(Nc1ccc(Cl)cc1)OCc1cn(-c2ccc(Cl)cc2)nn1	ASAP1 GAP inh 78, ARFGAP1 inh 68 | ARFGAP1 inh conf 53
Cc1ccccc1CN1CCCCC(NC(=O)C2CCC2)C1=O (configuration not stated)	none (no result: TCR CD3 inh, ASAP1 GAP inh, ARFGAP1 inh)
Clc1cccc(Nc2nc(-c3ccncc3)nc3ccccc23)c1	ARFGAP1 inh 39 | ARFGAP1 inh conf 50
COc1ccc(CCN2C(=O)NC(NC(=O)CC(C)C)(C(F)(F)F)C2=O)cc1OC (configuration not stated)	ARFGAP1 inh 28 | ARFGAP1 inh conf inactive
CC(=O)N1CCN(S(=O)(=O)c2ccc(C)cc2)C1C (configuration not stated)	ARFGAP1 inh 30 | ARFGAP1 inh conf inactive
COc1ccc(Cc2c(-c3ccc(C#N)cc3)nc3c(Cl)cc(C(F)(F)F)cn23)c(C)c1	none
O=C(NCCc1nc2ccccc2[nH]1)c1cccc(Br)c1	ARFGAP1 inh 25 | ARFGAP1 inh conf inactive
O=C(Nc1cccc(-c2csc(Nc3cccc(C(F)(F)F)c3)n2)c1)c1ccccc1	ARFGAP1 inh 25 | ARFGAP1 inh conf inactive
Nc1nc(/C=C/c2cccnc2)nc(-c2ccccc2O)n1	ARFGAP1 inh 37 | ARFGAP1 inh conf 25
CCOc1ccc(NC(=S)N=Nc2c(O)[nH]c3ccccc23)cc1	ARFGAP1 inh 27 | ARFGAP1 inh conf inactive
COC(=O)C1=C(C)N(Cc2cccc(C(F)(F)F)c2)C(=NCc2ccc(C(F)(F)F)cc2)NC1c1ccc(C(F)(F)F)cc1 (configuration not stated)	ARFGAP1 inh 32 | ARFGAP1 inh conf inactive
S=c1[nH]nc(-c2ccccc2)c2ccccc12	none
CCCCCCC(=O)NC1CCCCN(Cc2ccc(Cl)cc2)C1=O (configuration not stated)	none (no result: TCR CD3 inh, ASAP1 GAP inh, ARFGAP1 inh)
Cc1nc(NC(=O)/C=C/c2ccco2)sc1C	none
C[C@H](CO)N1C[C@H](C)[C@H](CN(C)C(=O)Nc2cccc(F)c2)Oc2cc(C#CC3(O)CCCC3)ccc2S1(=O)=O	ARFGAP1 inh 29 | ARFGAP1 inh conf inactive
Cc1c(Cl)c(=O)oc2cc(OCC(=O)N3CCCC(C)C3)ccc12 (configuration not stated)	none
Nc1[nH]c2cc(Cl)ccc2c1C(=O)N1CCOCC1	none (no result: TCR CD3 inh, ASAP1 GAP inh, ARFGAP1 inh)
COc1cc(/C=C2\SC(N)=NC2=O)ccc1OCC(=O)Nc1ccc(C)cc1	ARFGAP1 inh 45 | ARFGAP1 inh conf 72
CCc1ccc(NC(=O)C(C)Sc2ccc(S(=O)(=O)N3CCN(C)CC3)cn2)cc1 (configuration not stated)	none
O=C(c1ccc(Br)cc1)N1CCCc2ccccc21	none
O=C(Nc1ccc(OC(F)(F)F)cc1)C1CCCN(C(=O)c2ccc(Cl)cc2)C1 (configuration not stated)	ARFGAP1 inh 25 | ARFGAP1 inh conf inactive
COc1ccccc1C(=O)C1CCCN(C(=O)c2cccnc2SC)C1 (configuration not stated)	none
COC(=O)C1=C(C)N(Cc2cccc(C(F)(F)F)c2)C(=NCc2ccc(C(F)(F)F)cc2)NC1c1cccc(F)c1 (configuration not stated)	ARFGAP1 inh 29 | ARFGAP1 inh conf inactive

Compound activity from PubChem.
